Data from PMC3579011 (Molecular cancer research : MCR, 2012).
Positions of bridges follow the written chain, without caps; N, C: chain ends. No end group written: not given here.

How the values were obtained:
[1] = tested on: DU145, UMUC3 and J82 cells; experiment: LDH release with autophagy inhibitor, DU145, UMUC3, J82; assay type: cell-based, human; settings: bafilomycin A1 40–400 nM added 1 hour prior to CLT1 (25 µg/ml) + FN, 24 hours
In short: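 DU145, UMUC3 and J82 cells at about 50% confluence received 40 to 400 nmol/L bafilomycin A1 plus test peptide with fibronectin for 24 h. Cell death was measured as LDH release using a cytotoxicity detection kit. Values were normalized to background death of control cells treated without peptide in the same medium.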

DU145 cells [2] = experiment: Uptake of fluorescein-CLT1 by fluorescence microscopy, DU145; assay type: cell-based, human; settings: nocodazole 10 µM, 24 hours, versus DMSO
In short: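 DU145 cells were grown on vitronectin-coated coverslips and exposed 24 h to fluorescein-conjugated peptide alone or with nocodazole, with DMSO as vehicle. Cells were fixed in 4% paraformaldehyde and stained with DAPI. Uptake was scored by fluorescence microscopy at ×40 as the percentage of peptide-positive cells per optical field.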

DU145 cells [3] = experiment: LDH release cytotoxicity assay, DU145; assay type: cell-based
[4] = tested on: bladder tumor cells (J82, T24, UMUC3, TCCSUP); experiment: LDH release cytotoxicity assay, bladder tumor cells; assay type: cell-based; settings: CLT1 75 µg/ml, 24 hours; even in the presence of urine
[5] = tested on: 786-0 kidney cancer cells; experiment: CLT1-induced cell death, 786-0; assay type: cell-based, human
[6] = tested on: LC3 in UMUC3 and J82 cells; experiment: LC3 conversion; assay type: cell-based, human; settings: CLT1 25 µg/ml, 2% serum + FN, 24 hours
In short: (§1)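 Cells were lysed by subcellular protein fractionation to obtain the cytoplasmic fraction, or in 2× SDS sample buffer. Proteins were run on SDS-PAGE and transferred to PVDF, with 0.05% Ponceau S staining to check equal loading. Blots were blocked in 5% BSA and probed overnight at 4°C with anti-cathepsin D or anti-LC3B, then detected with peroxidase-conjugated anti-rabbit or anti-mouse IgG and enhanced chemiluminescence.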

[7] = tested on: primary human bladder epithelial cells (HBEC); experiment: LDH release cytotoxicity assay, primary bladder epithelial cells; assay type: cell-based; settings: CLT1 75 µg/ml, 24 hours
In short: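 Primary human bladder epithelial cells were kept in serum-free Prostalife basal medium with supplements at 37°C and 5% CO2, and treated at about 50% confluence. Peptide diluted in water was added for 24 h in 2% serum alone, or with fibronectin or fibrinogen. Cell death was read as LDH release, expressed as a percentage of maximal release from camptothecin plus 100 nmol/L staurosporine.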

angiogenic endothelium = settings: cited from earlier work
[8] = tested on: cathepsin D (lysosome leakage) in DU145, UMUC3 and J82 tumor cells; experiment: Cathepsin D in cytosolic fraction; assay type: cell-based, human; settings: CLT1 75 µg/ml, 24 hours
In short: as §1

[9] = tested on: bladder and prostate tumor cells; experiment: Internalization of fluorescein-CLT1 with fibronectin or fibrinogen; assay type: cell-based, human; settings: FN or FG each 30 µg/ml
In short: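 Cells were grown on vitronectin-coated coverslips and incubated 24 h with fluorescein-conjugated peptide in 2% serum with fibronectin or fibrinogen. They were then fixed in 4% paraformaldehyde and mounted in DAPI-containing medium. Internalization was scored by fluorescence microscopy at ×40 as the percentage of peptide-positive cells per optical field.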

[10] = tested on: human bladder (J82, T24, UMUC3, TCCSUP), prostate (DU145), kidney (RCC4), breast (MDA-MB-231) and lung (A549) tumor cell lines; experiment: LDH release cytotoxicity assay, panel of tumor cell lines; assay type: cell-based; settings: without CLT1

CO/C1=C\C(C)=C\[C@@H](C)[C@@H](O)[C@@H](C)C/C(C)=C/C=C/[C@H](OC)[C@@H]([C@@H](C)[C@@H](O)[C@H](C)[C@@]2(O)C[C@@H](O)[C@H](C)[C@@H](C(C)C)O2)OC1=O [bafilomycin A1, Bafilomycin A1]
effect on CLT1 cytotoxicity (LDH release) [1]: significantly reduced

COC(=O)Nc1nc2ccc(C(=O)c3cccs3)cc2[nH]1 [nocodazole, reference compound]
effect on CLT1 uptake (DU145 cells [2]): inhibited | effect on CLT1 cytotoxicity (LDH release) (DU145 cells [3]; nocodazole 10 µM, CLT1 75 µg/ml, 24 hours, versus DMSO): significantly reduced

CGLIIQKNEC (disulfide 1-10 (inferred)) [CLT1]
cell death of bladder cancer cells [4]: extensive cell death | sensitivity to CLT1-induced cell death [5]: largely resistant | LC3 conversion (autophagy marker) [6]: causes LC3 conversion | cytotoxic activity in primary bladder epithelial cells [7]: largely inactive | anti-angiogenic activity in vivo (angiogenic endothelium): strong anti-angiogenic activity | cathepsin D in cytoplasmic fraction (indicator for lysosome leakage) [8]: increased concentrations | CLT1 concentration at which cytotoxicity reached a plateau (DU145 cells [3]; CLT1 7.5–150 µg/ml, 2% serum + 30 µg/ml fibronectin, 24 hours, LDH release): 75 µg/mL | cell death in the absence of plasma fibronectin (DU145 cells [3]; prostate tumor cells, FN-depleted serum): minimal cell death

fibrinogen
effect on CLT1 uptake / internalization [9]: largely prevents

fibronectin
effect of protein alone on tumor cell fate [10]: no effect | effect on CLT1 uptake / internalization [9]: supports | fibronectin concentration at which CLT1 cytotoxicity occurred (DU145 cells [3]; FN-depleted serum, CLT1 75 µg/ml, FN 3–100 µg/ml, within 24 hours, LDH release): 10 µg/mL
